System: MS2 coat protein
Experiment: apparent Kd, MS2 coat protein; higher = weaker binding; RNA-MaP array; tryptophan 2.4 mM where present
Outline: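 Each design was made on Illumina sequencing-chip clusters by stalled E. coli RNA polymerase and titrated with SNAP-549-labelled MS2 coat protein from 0.7 or 1.5 nM, doubling to 3 µM, in the absence and then the presence of constant ligand. The buffer was 100 mM Tris-HCl pH 7.5, 80 mM KCl, 4 mM MgCl2, BSA, DTT, yeast tRNA and Tween-20. The apparent Kd is the median of filtered per-cluster fits of binding curves, with green signal normalised to red-channel RNA signal and control-cluster median Fmax.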

[1] = designed as: OFF switch for tryptophan, no ligand
[2] = ligand present: tryptophan, designed as: OFF switch for tryptophan
[3] = designed as: ON switch for tryptophan, no ligand
[4] = ligand present: tryptophan, designed as: ON switch for tryptophan

Sequence	apparent Kd [1] [nM]	apparent Kd [2] [nM]	apparent Kd [3] [nM]	apparent Kd [4] [nM]
GGAGCUACGUCGGCCGCCACUAGCGGUUAUUACGUGUACAUGAGGAUCACCCAUGUAAUAUGGCUUAGGACCGGGACGUAGCUCC	22.5	27.1		
CUUCGCAUAGGAAAACUAUGUGAAGAAAAUCGAGGACCGGUACGGCCGCCACUCGUCCUCAACAUGAGGAUCACCCAUGUAAUAA	18.3	40.1		
UGACAGAUAACCGCUGGUGCUCUCGAGUUGCGAGGACCGGUACGGCCGCCACUCGACAACAUGAGGAUCACCCAUGUUGCGGGUC	102	49.8		
AAUUCCGGGUCGGCCGCCACUGAUAUGGCGAGUCCUCGAACUUACAUGAGGAUCACCCAUGUAAACAGGACCGGGACCGCAUGGG	18.5	49.1		
UUACCGUAAGGUAUACCGGUCCACAAUAAUCGAGGACCGGUACGGCCGCCACUCGAUGUGUGAUCACAUGAGGAUCACCCAUGUA			265	379
CCUAUGCAGUCGGCCGCCACUGAACAUGAGGAUCACCCAUGUAAUUAAAAUUAUGAUCCUGAAAUCAGGACCGGGACUGUAUAGG	218	85.4		
CUCAUCCACGCGGCCGCCACUAUAUUGUGGUGCGAAUGUGUCGUAAUACAUGAGGAUCACCCAUGUAGGACCGGGCGUGGAUGAG	12.6	54.8		
GCCGCUGCCGCGAUAUGUAUGGGUGUGUAACGAGGACCGGUACGGCCGCCACUCGCGAUCGCACAUGAGGAUCACCCAUGUGUCC	53.7	78.5		
CUAUAAGUACCGGUCCUCAGAUCCUCAUGACGAGGACCGGUACGGCCGCCACUCGAAACAUGAGGAUCACCCAUGUAAUAACAUU	19.8	20.2		
AAUGUAUUCCACAUGAGGAUCACCCAUGUGCGAGGACCGGUACGGCCGCCACUCGGUGUUGGGAUCAGUUCUGAAUACAUUAAUG	15.9	47.5		
AGCAACUAGUCGGCCGCCACUCAUAUUACAUGAGGAUCACCCAUGUAUACAUGGUUGUUAUAUUUGAGGACCGGGACAGUUGCAU			70.4	38.1
GGGUACAUCGCGGCCGCCACUUAUGUAAAUACAUGAGGAUCACCCAUGUCGAUGGAGACAUCGGAGAGGACCGGGUGAUGUACCG			36.1	35.9
ACAUGAGGAUCACCCAUGUACAUCACCCGACGAGGACCGGUACGGCCGCCACUCGGGUAUAUAUAUACAUCGGGUGGUUUUGCAU			17.6	17.3
UAUACAUGGUAUAAAUAUAUAUAUAAGAAACGAGGACCGGUACGGCCGCCACUCGUGCCGGAAACAUGAGGAUCACCCAUGUAUU	37.6	22.8		
AAUUAUCAGUCGGCCGCCACUGACACAUGAGGAUCACCCAUGUAACUUGGGAUAAAUUUAAUAAACAGGACCGGGACAAAGGCUA	58.8	49.7		
UUUAUAUAGACGGCCGCCACUGGAAUUAAUACAUGAGGAUCACCCAUGUAUAGAGAAUAAUAAUACAGGACCGGGUCUUCAUGAU			29.4	12
GCAUCCUAGUCGGCCGCCACUGCAAUUGUAGUACUGCUACAUGAACAUGAGGAUCACCCAUGUAGCAGGACCGGGACUAGGAUGC			55	16.1
CCUAUGCAGUCGGCCGCCACUGAGUCCUCAAUAAUAAAUUAAUAUACAUGAGGAUCACCCAUGUACAGGACCGGGACUGUAUAGG	205	167		

Sequence	apparent Kd [1] [nM]	apparent Kd [2] [nM]	apparent Kd [3] [nM]	apparent Kd [4] [nM]
AUAAUAUAGACGGCCGCCACUAUAAACAUGAGGAACAUGAGGAUCACCCAUGUAUGAGGAUCACCUAGGACCGGGUCAUAUAUUA	55.8	42		
UAAUGCAUGACGGCCGCCACUAGAACAUGAGGAUCACCCAUGUACGGCGGCCGUCAUGGGUGGACUAGGACCGGGUCAUGCAUAU	9.23	10.5		
UAACAUGAGGAUCACCCAUGUUUGAAGAAACGAGGACCGGUACGGCCGCCACUCGACGAGUGGAUGAAUAGUGGGCUUGUGUGCU			13.7	15
UGUCGUAGACAUGAGGAUCACCCAUGUCCACGAGGACCGGUACGGCCGCCACUCGGGAUAUAAACCGUUACGGGUGGGUGGUGUU	18.8	37.3		
CGCAACAUGAGGAUCACCCAUGUAAUGACGCGAGGACCGGUACGGCCGCCACUCGCCUGGCAGUGAGCGCAUGCGGCCUGGGUAU	11.1	12.2		
UAUAUAUACUCGGCCGCCACUGAGAGAGUCAUGUAAACAUGAGGAUCACCCAUGUAAUAUAUAUACAGGACCGGGAGUAUAUUAA	15.7	13.8		
UAACAUGAGGAUCACCCAUGUAAACUAAGUCGAGGACCGGUACGGCCGCCACUCGAAAUUGAAGAAUUGGCGGAAAAUGUAUGUU	13.9	18.9		
GCGGAAUAAUCGGCCGCCACUAUGAUAUAGGAAACUAUAACAUGAGGAUCACCCAUGUAUCCUCAUAGGACCGGGAUUAAAACGC			105	24.8
GGAAUAAUGGCGGCCGCCACUAACUCAUAUACAUCAUGUACAUGAGGAUCACCCAUGUAGGUGUAUAGGACCGGGCCAUAAUUCC	22.4	38.1		
AUGCAGAACACGGCCGCCACUCAUUGUAGACAUGAGGAUCACCCAUGUAAUAGGGAUAUUUUAUUGAGGACCGGGUGUAAUGCAA			51.1	28.9
GACGCAUGAGUUGGAACAGCUCAUGGGUCGCGAGGACCGGUACGGCCGCCACUCGGCUGUACAUGAGGAUCACCCAUGUCAGGGU			279	550
CACAAUUUGUCGGCCGCCACUAAGGUAACUUUUCUCACAUGAGGAUCACCCAUGUGCCCGAAACUUAGGACCGGGAUAAUGGGUG			82.4	45.3
CUAAUUAUAUCGGCCGCCACUUACUCAUGAGGUAACAACAUGAGGAUCACCCAUGUUUGAGGAUCAAGGACCGGGAUAUAAUUAG			28.9	17
UAAUCCGGUCCUCGAUAACAUGGGUGAAUACGAGGACCGGUACGGCCGCCACUCGAUAACAUGAGGAUCACCCAUGUAAUAAUAA	85.7	84.1		
AAACAUGAGGAUCACCCAUGUUGAGGAUCACGAGGACCGGUACGGCCGCCACUCGACAUGAGGAUCACCCAUGUGAGGAUCACCC			175	174
ACGUAGAAGUCGGCCGCCACUGAUUUCAUGUUCAACAUGAGGAUCACCCAUGUACCUUAUGUUAACAGGACCGGGACGUAUACGA			298	55
AGCAACAAGUCGGCCGCCACUCUUUUUACAUGAGGAUCACCCAUGUUUAUAUCAUGGUCUUAAUAGAGGACCGGGACAGUUGCAU	37.2	54.6		
AAUGUAUGGCACAUGAGGAUCACCCAUGUGCGAGGACCGGUACGGCCGCCACUCGGUCCUGGGAUCUUAUUACUAUACAUUAAUG	11.6	24		

Source: the EternaBench riboswitch data
